Assay results taken from PubChem BioAssay.
Inconclusive results are not listed.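 The calls were made as follows, unless noted: active = viability increase at or above a cutoff of the median across tested compounds plus 3 SD (cut at about 8.5% in these data, passing the limit was not always enough); inconclusive = some gains above the cutoff, reason not given; inactive = the rest.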

Columns and labels:
[1] = OD615 S. cerevisiae growth inhibition, permissive medium, pilot counter-assay, permissive growth control for S. cerevisiae lifespan shortening project (AID 705;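 active = growth inhibition above 25% in both replicates, a cutoff set 3 SD above the mean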); conditions: OD615, 24 h, at 10 µM, stronger effect = higher value
Summary of the method: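 Material: engineered DeaD yeast; Compound: one dose 10 µM, DMSO 0.25% final; Detection: absorbance (optical density) at 615 nm; Buffer or medium: permissive raffinose/galactose medium; Timing: 24 h exposure, 30 °C.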

[2] = Restrictive medium S. cerevisiae growth inhibition, OD615, pilot screen of yeast lifespan reduction project, restrictive growth control (AID 706;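 active = growth inhibition above a set limit, 3 SD over mean compound inhibition, in both replicates, cut at about 43% in these data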;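 also: modified DeaD lifespan yeast strain shifted to restrictive glucose medium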); conditions: OD615, 48 h, at 10 µM, stronger effect = higher value
Summary of the method: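 Buffer or medium: restrictive glucose medium (CSMM-D); test system: modified S. cerevisiae; doses: single dose of 10 µM compound final, 0.25% DMSO; schedule: 48 h compound exposure at 30 °C; detection: absorbance (optical density) measured at 615 nm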

[3] = viability gain of MRP-1-high H69AR cells under doxorubicin, pilot screen, MRP-1 activator project, CellTiter-Glo, duplicate (AID 807); conditions: H69AR viability with doxorubicin, CellTiter-Glo luminescence; at 10 µM; stronger effect = higher value;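 also: compound pretreatment 18-22 h then 72 h combined with doxorubicin; 0% = doxorubicin alone and 100% = vehicle without doxorubicin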
[4] = growth suppression of beta-catenin knockout HCT116, pilot screen, human colon tumor cells (AID 823;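 active = cell viability at or below a set limit in both duplicate runs, the limit being the all-compound median minus 4 SD, cut at about 23% in these data, passing the limit was not always enough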;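 also: 0% = wells killed by 20 µM Hyamine and 100% = untreated DMSO cell wells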); conditions: CellTiter-Glo, 60 h, at 10 µM, stronger effect = lower value
[5] = growth suppression of PTEN-deleted HCT116, pilot screen, cell-based, HCT116 clonal line, CellTiter-Glo (AID 824;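 active = viability at or below 27.92% in each of two runs, the all-compound median minus 4 SD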;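 also: 0% = 20 µM Hyamine control and 100% = vehicle cell control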); conditions: 60 h, at 10 µM, stronger effect = lower value
[6] = inhibitors of the yeast RAM network, pilot screen, dse1pr::URA3 reporter, 5-FOA selection (AID 869;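 active = inhibition over a set limit, the all-compound mean plus 3 SD, in both replicate runs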;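 also: 0% = DMSO wells with no growth and 100% = 10 µM 1-NA-PP1 with full growth; RAM network block rescues cells from 5-FOA so hits raise OD615 growth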); conditions: S. cerevisiae dse1pr::URA3 5-FOA growth, OD615, 2 d; at 10 µM; stronger effect = higher value; strain carries analog-sensitive mutant Cbk1 kinase
[7] = RAM signaling pathway blockade in yeast – S. cerevisiae, Pdr1DBD-CYC8 efflux-inhibited sensitized strain, primary screen (AID 1298;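 active = RAM network inhibition above 8.4% in each of two replicates, 3 SD over the compound average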;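 also: 0% = DMSO untreated cells without growth and 100% = 10 µM 1-NA-PP1 full growth; higher means more yeast growth rescued from 5-FOA killing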); conditions: S. cerevisiae cbk1-as DSE1-URA3 strain, 5-FOA growth OD615, 2 d; at 50 µM; stronger effect = higher value

COc1ccccc1-c1cc(C(=O)N2CCCCC2)no1
inactive: growth inhibition [1] -6.35% | growth inhibition [2] 11.2% | viability increase [3] -0.55% | viability [4] 103% | viability [5] 93.2% | inhibition [6] 2.1% | RAM network inhibition [7] 4.18%

COc1ccc(-n2c3c(cc(C(=O)N4CCC(C)CC4)c2=O)C(=O)CC(C)(C)C3)cc1
inactive: growth inhibition [1] -3.21% | growth inhibition [2] 7.18% | viability increase [3] -2.27% | viability [4] 111% | viability [5] 101% | inhibition [6] 1.98% | RAM network inhibition [7] 0.25%

CCCCCn1c(=O)[nH]c2cc(C(=O)O)ccc2c1=O
inactive: growth inhibition [1] -13.9% | growth inhibition [2] -12.1% | viability increase [3] -1.3% | viability [4] 102% | viability [5] 90.7% | inhibition [6] 1.91% | RAM network inhibition [7] 2.2%

CCC(=O)c1ccc(OCC(=O)Nc2nn3cnnc3s2)cc1
inactive: growth inhibition [1] -2.54% | growth inhibition [2] 8.22% | viability increase [3] 1% | viability [4] 104% | viability [5] 102% | inhibition [6] 1.27% | RAM network inhibition [7] 6.32%

O=C(Cn1cc2c(n1)CCCC2)Nc1cc(-c2cccc(Cl)c2)no1
inactive: growth inhibition [1] 3.94% | growth inhibition [2] 3.73% | viability increase [3] 0.67% | viability [4] 99.2% | viability [5] 87.2% | inhibition [6] 0.9% | RAM network inhibition [7] 2.24%

Cc1ccc(-c2nc(CS(=O)(=O)CC(=O)N3CCCCCC3)c(C)o2)cc1
inactive: growth inhibition [1] -2.76% | growth inhibition [2] 0.63% | viability increase [3] -1.22% | viability [4] 50% | viability [5] 70.6% | inhibition [6] 0.26% | RAM network inhibition [7] 4.22%

CCCCSc1nc2c(c(=O)n1CC)SC(C)C2 (stereo not drawn)
inactive: growth inhibition [1] -3.78% | growth inhibition [2] 5.58% | viability increase [3] -2.43% | viability [4] 87.3% | viability [5] 87.8% | inhibition [6] 0.125% | RAM network inhibition [7] 5.53%

Cc1ccccc1OCC(O)Cn1c(NCCN(C)C)nc2c1c(=O)n(C)c(=O)n2C (stereo not drawn)
inactive: growth inhibition [1] -13.3% | growth inhibition [2] 2.24% | viability increase [3] -1.92% | viability [4] 93.5% | viability [5] 99.4% | inhibition [6] 2.01% | RAM network inhibition [7] 1.15%

CCOC(=O)c1nn(-c2ccccc2)c(=O)c2c(N)scc12
inactive: growth inhibition [1] -4.99% | growth inhibition [2] -1.54% | viability increase [3] -3.93% | viability [4] 102% | viability [5] 107% | inhibition [6] 2.98% | RAM network inhibition [7] 4.03%

CCOc1ccccc1CNS(=O)(=O)c1ccc2c(c1)oc(=O)n2C
inactive: growth inhibition [1] -8.67% | growth inhibition [2] -0.955% | viability increase [3] -1.75% | viability [4] 102% | viability [5] 94% | inhibition [6] -0.575% | RAM network inhibition [7] 1.03%

CC1(C)Cc2c(c(N3CCOCC3)nc3sc(C(=O)N4CCCCC4)c(N)c23)CO1
inactive: growth inhibition [1] 2.35% | growth inhibition [2] 29.3% | viability increase [3] -4.48% | viability [4] 100% | viability [5] 96.6% | inhibition [6] 2.62% | RAM network inhibition [7] 3.43%

COCCCNC(=O)Cn1ncc2ccsc2c1=O
inactive: growth inhibition [1] -4.86% | growth inhibition [2] 3.33% | viability increase [3] 1.3% | viability [4] 107% | viability [5] 101% | inhibition [6] -0.05% | RAM network inhibition [7] -0.97%

COc1ccccc1CNC(=O)CCn1c(=O)oc2ccccc21
inactive: growth inhibition [1] 5.65% | growth inhibition [2] 6.41% | viability increase [3] -3.05% | viability [4] 104% | viability [5] 96.2% | inhibition [6] 2.48% | RAM network inhibition [7] 5.75%

CC(c1ccccc1)N1CNc2c(c(=O)n(C)c(=O)n2C)C1 (stereo not drawn)
inactive: growth inhibition [1] -8.04% | growth inhibition [2] 2.52% | viability increase [3] -1.82% | viability [4] 94.3% | viability [5] 92.2% | inhibition [6] 0.02% | RAM network inhibition [7] 0.77%

CCN1C(=O)c2ccccc2S(=O)c2ccc(C(=O)N3CCN(C(=O)c4ccco4)CC3)cc21 (stereo not drawn)
inactive: growth inhibition [1] -1.51% | growth inhibition [2] 7.19% | viability increase [3] -2.16% | viability [4] 101% | viability [5] 92.5% | inhibition [6] 1.33% | RAM network inhibition [7] 7.96%

CN(C)c1ccc(C(=O)Nc2nc3c(s2)CCCC3)cc1
inactive: growth inhibition [1] 9.25% | growth inhibition [2] -3.03% | viability increase [3] -0.42% | viability [4] 69.7% | viability [5] 72.4% | inhibition [6] 0.905% | RAM network inhibition [7] 1.19%

CCCc1cc(C(=O)NC2CCCC2)no1
inactive: growth inhibition [1] -11.7% | growth inhibition [2] -2.35% | viability increase [3] 0.7% | viability [4] 103% | viability [5] 98.1% | inhibition [6] 0.365% | RAM network inhibition [7] 3.3%

CCOC(=O)c1nc2ccccc2s1
inactive: growth inhibition [1] -4.63% | growth inhibition [2] -15.7% | viability increase [3] -2.72% | viability [4] 99.2% | viability [5] 97.4% | inhibition [6] 1.02% | RAM network inhibition [7] 1.61%

C=CCn1c(NCc2cc(C)ccc2O)nc2ccccc21
inactive: growth inhibition [1] -18.2% | growth inhibition [2] -17.9% | viability increase [3] -2.74% | viability [4] 82.8% | viability [5] 70.6% | inhibition [6] -0.74% | RAM network inhibition [7] 2.04%

CCN(CC)C(=O)CN(Cc1ccccc1)S(=O)(=O)c1ccc(F)cc1
inactive: growth inhibition [1] -8.49% | growth inhibition [2] -11.4% | viability increase [3] -0.99% | viability [4] 93.8% | viability [5] 97.5% | inhibition [6] 1.32% | RAM network inhibition [7] 2.88%

CN(C)CCNC(=O)c1ccc(CS(=O)(=O)c2ccc(Br)cc2)o1
inactive: growth inhibition [1] 3.18% | growth inhibition [2] 4.8% | viability increase [3] -0.05% | viability [4] 103% | viability [5] 103% | inhibition [6] 0.565% | RAM network inhibition [7] 2.81%

Cc1ccc(C(c2sc3nc(C)nn3c2O)N2CCN(CCO)CC2)cc1 (stereo not drawn)
inactive: growth inhibition [1] -1.01% | growth inhibition [2] 7% | viability increase [3] -0.92% | viability [4] 97.8% | viability [5] 97.5% | inhibition [6] 1.54% | RAM network inhibition [7] 4.52%

CCN1CCN(C(=O)c2cc3c(s2)-c2ccccc2S(=O)(=O)C3)CC1
inactive: growth inhibition [1] -4.69% | growth inhibition [2] -9.1% | viability increase [3] -2.15% | viability [4] 99.6% | viability [5] 92.5% | inhibition [6] 2.36% | RAM network inhibition [7] 0.72%

COc1ccc(-c2cc(C(F)(F)F)nc(N3CCN(C)CC3)n2)cc1
inactive: growth inhibition [1] 1.48% | growth inhibition [2] -4.37% | viability increase [3] -5.32% | viability [4] 33.7% | viability [5] 42.9% | inhibition [6] 1.43% | RAM network inhibition [7] 4.04%
